Results: ChEMBL document CHEMBL1136801, “Cyclopropane-containing polyamine analogues are efficient growth inhibitors of a human prostate tumor xenograft in nude mice” (J Med Chem, 2003)

Experiments:
PC-3 = assay: Growth inhibitory effect was assessed against the human prostate tumor cell line PC-3 using MTT assay; type: functional; details: read-out: ID50 (the source's name)
Outline: (§1)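 Cells seeded at 500 per well and incubated overnight at 37 °C in humidified 95% air/5% CO2, then exposed to serially diluted drug for 6 days, each concentration in quadruplicate, with buffer controls. MTT (5 mg/mL solution) added for 4 h at 37 °C; lysed overnight at 37 °C in SDS/DMF buffer, pH 4.8; absorbance at 570 nm. ID50 is the concentration giving 50% growth inhibition.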

Mus musculus [1] = assay: Toxicity studies on male athymic NCr-nu mice administered ip daily for 5 consecutive days then rested for 10 days, and a second cycle of treatment also followed the q1d x 5 schedule; Two treatment-related deaths out of three animals; type: organism-based; details: in vivo, 240 h
DU-145 = assay: Growth inhibitory effect was assessed against the human prostate tumor cell line Du-145 using MTT assay; type: functional; details: read-out: ID50 (the source's name); outline: as §1
DuPro = assay: Growth inhibitory effect was assessed against the human prostate tumor cell line DuPro using MTT assay; type: functional; details: read-out: ID50 (the source's name); outline: as §1
Mus musculus [2] = assay: Toxicity studies on male athymic NCr-nu mice administered ip daily for 5 consecutive days then rested for 10 days, and a second cycle of treatment also followed the q1d x 5 schedule; Death of all three mice; type: organism-based; details: in vivo, 240 h
[3] = (§2) Toxicity studies on male athymic NCr-nu mice administered ip daily for 5 consecutive days then rested for 10 days, and a second cycle of treatment also followed the q1d x 5 schedule; type: organism-based; details: mouse, in vivo, read-out: Lethality
Mus musculus [4] = assay: Toxicity studies on male athymic NCr-nu mice administered ip daily for 5 consecutive days then rested for 10 days, and a second cycle of treatment also followed the q1d x 5 schedule; Death of all treated mice; type: organism-based; details: in vivo, 240 h
Mus musculus [5] = assay: as §2; type: organism-based; details: in vivo, 240 h

SMILES	IC50 (PC-3)	Lethal dose (Mus musculus [1])	IC50 (DU-145)	IC50 (DuPro)	Lethal dose (Mus musculus [2])	mortality at 240 h [3]	Lethal dose (Mus musculus [4])	Lethal dose (Mus musculus [5])
CCNCCCCNCC1CC1CNCCCCNCC1CC1CNCCCCNCC.Cl (stereo not given)	> 31200 nM	25 mg/kg	120 nM	380 nM	–	–	–	–
CCNCC1CC1CNCCCCNCC1CC1CNCC.Cl (stereo not given)	> 31200 nM	–	60 nM	260 nM	75 mg/kg	–	–	–
CCNCCCCNCCCCNCCCCNCCCCNCC1CC1CNCCCCNCCCCNCCCCNCCCCNCC (stereo not given)	400 nM	–	200 nM	340 nM	–	100%	–	–
CCNCC1CC1CNCC1CC1CNCC1CC1CNCC.Cl (stereo not given)	> 31500 nM	–	80 nM	630 nM	–	–	75 mg/kg	–
CCNCCCCNCC1CC1CNCCCCNCCCCNCC1CC1CNCCCCNCCCCNCC1CC1CNCCCCNCC.Cl (stereo not given)	300 nM	–	220 nM	200 nM	–	–	–	25 mg/kg
